Experimental findings from ChEMBL document CHEMBL4732243, “Design, synthesis, and structure activity relationship analysis of new betulinic acid derivatives as potent HIV inhibitors” (Eur J Med Chem, 2021) are described below.

The test system of series [1] is MT4. In words: Cytotoxicity against human MT4 cells assessed as reduction in cell viability incubated for 2 days by CytoTox-Glo cytotoxicity assay. As to conditions: mt4, 48 h, time 2 day. Type of series: cell-based. In outline:
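Mock-infected MT-4 cells cultured 2 days with a range of compound concentrations. Viability measured by CytoTox-Glo, following the kit protocol, as percent viable cells. CC50 is the concentration giving a 50% reduction in cell viability.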

Series [2] has as its system Human immunodeficiency virus 1. In words: Antiviral activity against HIV-1 NL4-3 infected in human MT4 cells assessed as reduction in p24 gag protein incubated for 4 days by ELISA. The format is functional, organism-based. The settings on record: Human immunodeficiency virus 1, NL4-3, MT4, 96 h. In outline: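 MT-4 cells infected with HIV-1 NL4-3 at MOI 0.01, serial compound concentrations, in 96-well format. Supernatant p24 antigen measured by capture ELISA on day 4 post-infection. IC50 is the concentration that inhibits NL4-3 replication by 50%. Bevirimat run in parallel as the reference.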

By CC50 is commonly meant the concentration giving 50% cytotoxicity.

Regarding `C=C(C)[C@@H]1CC[C@]2(C(=O)OCCCOC(=O)/C=C/c3ccc(OC)cc3)CC[C@]3(C)[C@H](CC[C@@H]4[C@@]5(C)CC[C@H](OC(=O)CC(C)(C)C(=O)O)C(C)(C)[C@@H]5CC[C@]43C)[C@@H]12`, the CC50 in series [1] was greater than 2 µM. For the same compound, the IC50 is 0.85 µM in series [2] (read-out: IC50) and 0.851 µM in series [2] (read-out: pIC50 (converted)).

Take `C=C(C)[C@@H]1CC[C@]2(C(=O)N3CCN(C(=O)/C=C/c4ccc(OCOC)cc4)CC3)CC[C@]3(C)[C@H](CC[C@@H]4[C@@]5(C)CC[C@H](OC(=O)CC(C)(C)C(=O)O)C(C)(C)[C@@H]5CC[C@]43C)[C@@H]12`: in series [1], the CC50 was greater than 2 µM. The IC50 in series [2] (read-out: IC50) and in series [2] (read-out: pIC50 (converted)) was 0.2 µM in each case.

Consider `C=C(C)[C@@H]1CC[C@]2(C(=O)N3CCN(c4cc(NCc5ccccc5)ncn4)CC3)CC[C@]3(C)[C@H](CC[C@@H]4[C@@]5(C)CC[C@H](OC(=O)CC(C)(C)C(=O)O)C(C)(C)[C@@H]5CC[C@]43C)[C@@H]12`, for which the CC50 in series [1] was greater than 2 µM. Further, in series [2] (read-out: IC50), the IC50 stood at 0.037 µM.

On to `C=C(C)[C@@H]1CC[C@]2(C(=O)N3CCN(C(=O)/C=C/c4cccc(OC)c4)CC3)CC[C@]3(C)[C@H](CC[C@@H]4[C@@]5(C)CC[C@H](OC(=O)CC(C)(C)C(=O)O)C(C)(C)[C@@H]5CC[C@]43C)[C@@H]12`, for which, in series [1], the CC50 is greater than 2 µM. Further, the values for the IC50 in series [2] (read-out: IC50) and in series [2] (read-out: pIC50 (converted)) were 0.15 µM and 0.151 µM, respectively.

Regarding `C=C(C)[C@@H]1CC[C@]2(C(=O)OCCCNc3nccs3)CC[C@]3(C)[C@H](CC[C@@H]4[C@@]5(C)CC[C@H](OC(=O)CC(C)(C)C(=O)O)C(C)(C)[C@@H]5CC[C@]43C)[C@@H]12`, the CC50 in series [1] is greater than 2 µM. The results for the IC50 in series [2] (read-out: IC50) and in series [2] (read-out: pIC50 (converted)) were 0.039 µM and 0.0389 µM, respectively.

On to `C=C(C)[C@@H]1CC[C@]2(C(=O)N3CCN(C(=O)/C=C/c4ccc5c(c4)OC(F)(F)O5)CC3)CC[C@]3(C)[C@H](CC[C@@H]4[C@@]5(C)CC[C@H](OC(=O)CC(C)(C)C(=O)O)C(C)(C)[C@@H]5CC[C@]43C)[C@@H]12`, for which the CC50 in series [1] is greater than 2 µM. Also, the IC50 was 0.59 µM in series [2] (read-out: IC50) and 0.589 µM in series [2] (read-out: pIC50 (converted)).

On to `C=C(C)[C@@H]1CC[C@]2(C(=O)N3CCN(C(=O)/C=C/c4ccc5c(c4)CCO5)CC3)CC[C@]3(C)[C@H](CC[C@@H]4[C@@]5(C)CC[C@H](OC(=O)CC(C)(C)C(=O)O)C(C)(C)[C@@H]5CC[C@]43C)[C@@H]12`, for which the CC50 in series [1] was greater than 2 µM. Further, the results for the IC50 in series [2] (read-out: IC50) and in series [2] (read-out: pIC50 (converted)) were 0.067 µM and 0.0676 µM, respectively.

In the case of `C=C(C)[C@@H]1CC[C@]2(C(=O)N3CCN(C(=O)CCc4ccc5c(c4)OCO5)CC3)CC[C@]3(C)[C@H](CC[C@@H]4[C@@]5(C)CC[C@H](OC(=O)CC(C)(C)C(=O)O)C(C)(C)[C@@H]5CC[C@]43C)[C@@H]12`, the CC50 in series [1] is greater than 2 µM. In addition, the IC50 in series [2] (read-out: IC50) was 0.022 µM; in series [2] (read-out: pIC50 (converted)) it was 0.0219 µM.

`C=C(C)[C@@H]1CC[C@]2(C(=O)N3CCN(C(=O)/C=C/c4cccs4)CC3)CC[C@]3(C)[C@H](CC[C@@H]4[C@@]5(C)CC[C@H](OC(=O)CC(C)(C)C(=O)O)C(C)(C)[C@@H]5CC[C@]43C)[C@@H]12`: the CC50 in series [1] was greater than 2 µM. Besides, the IC50 in series [2] (read-out: IC50) was 0.032 µM; in series [2] (read-out: pIC50 (converted)), 0.0324 µM.

With `C=C(C)[C@@H]1CC[C@]2(C(=O)N3CCN(C(=O)/C=C/c4cccc(OCc5cccc([N+](=O)[O-])c5)c4)CC3)CC[C@]3(C)[C@H](CC[C@@H]4[C@@]5(C)CC[C@H](OC(=O)CC(C)(C)C(=O)O)C(C)(C)[C@@H]5CC[C@]43C)[C@@H]12`, in series [1], the CC50 is greater than 2 µM. For the same compound, the IC50 in series [2] (read-out: IC50) is 0.58 µM; in series [2] (read-out: pIC50 (converted)), 0.575 µM.

As for `C=C(C)[C@@H]1CC[C@]2(C(=O)N3CCN(C(=O)c4cc5cc(OC)ccc5[nH]4)CC3)CC[C@]3(C)[C@H](CC[C@@H]4[C@@]5(C)CC[C@H](OC(=O)CC(C)(C)C(=O)O)C(C)(C)[C@@H]5CC[C@]43C)[C@@H]12`, the CC50 in series [1] was greater than 2 µM. Besides, the values for the IC50 in series [2] (read-out: IC50) and in series [2] (read-out: pIC50 (converted)) were 0.053 µM and 0.0525 µM, respectively.
